# Assay outcomes deposited in PubChem BioAssay by several laboratories.
# PostGolgi yeast = growth inhibition of a yeast mutant, post-Golgi transport screen. inhibition, % at 10 µM. 98,000 compounds, 0.9% hits. post-Golgi transport phenotypic cell assay;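 also: yeast cells grown in 1536-well plates; yeast grown about 18 h at 30C before absorbance read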
# PostGolgi ctrl = growth of the yeast control strain, post-Golgi counter-screen; inhibition, % at 10 µM; 98,000 compounds, 5% hits; efflux-deficient yeast background strain, growth absorbance A615, 16 h
# HePTP inhibitor = human HePTP phosphatase inhibition; P35236; recombinant HePTP phosphatase activity, OD absorbance; inhibition, % at 20 µM; 110,000 compounds, 0.64% hits; in the data active = inhibition above about 50%;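 also: plate controls were vehicle for no effect and reference inhibitor for full effect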
# E coli WT exp = growth inhibitors of E. coli BW25113 wild type | 98,000 compounds, 0.15% hits | OD600 absorbance | growth inhibition, % at 100 µM | AID 710;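 active = growth inhibition above about 50% at one test dose, limit read from the data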;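 also: growth measured after 20 h incubation at 37 °C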
# Ecoli tolC = blocks growth of E. coli BW25113 tolC mutant; OD615; growth inhibition, % at 10 µM (by protocol); 65,000 compounds, 2.2% hits; AID 573;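 active = growth inhibition at or above a cutoff equal to the mean over every tested compound plus 3 SD, cut at about 60% in these data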;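 also: growth measured after 20 h incubation at 37 °C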
#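 Doses: one dose of 10 µM final / Material: E. coli BW25113 ΔtolC::kan, tolC deletion mutant strain / Buffer or medium: LB with kanamycin 50 µg/mL / Evaluation: percent growth inhibition / Detection: optical density read at 615 nm / Incubation: 37 °C, 20 h exposure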
# PLAP act = activates human placental alkaline phosphatase | 96,000 compounds, 1.2% hits | purified PLAP enzyme, luminescent substrate read-out; hits give high values | activation fold at 20 µM | P05187 | AID 696; in the data active = activation fold above about 2
# Target sequence (P05187 whole entry, looked up): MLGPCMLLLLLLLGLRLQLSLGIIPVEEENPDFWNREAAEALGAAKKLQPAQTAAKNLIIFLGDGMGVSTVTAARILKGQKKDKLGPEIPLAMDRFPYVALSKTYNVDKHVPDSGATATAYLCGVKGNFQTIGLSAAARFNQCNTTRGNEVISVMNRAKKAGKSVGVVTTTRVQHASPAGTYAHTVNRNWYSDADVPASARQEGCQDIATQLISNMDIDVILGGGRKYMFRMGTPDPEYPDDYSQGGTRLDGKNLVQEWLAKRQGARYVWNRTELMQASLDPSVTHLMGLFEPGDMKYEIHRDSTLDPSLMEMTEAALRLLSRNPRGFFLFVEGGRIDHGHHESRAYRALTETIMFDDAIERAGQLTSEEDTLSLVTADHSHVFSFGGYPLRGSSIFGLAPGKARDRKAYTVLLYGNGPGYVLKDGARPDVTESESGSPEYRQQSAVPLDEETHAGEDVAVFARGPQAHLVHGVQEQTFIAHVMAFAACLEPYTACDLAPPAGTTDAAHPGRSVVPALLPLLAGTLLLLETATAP
# Starred values were filed as active, the others as inactive; x = not tested or not shown. Compounds with a hit are over-represented: about 5.4% of the library has one in this group of screens. Rule as the data show it, unless noted: active = inhibition above about 30%; inactive = the rest.
SMILES,PostGolgi yeast,PostGolgi ctrl,HePTP inhibitor,E coli WT exp,Ecoli tolC,PLAP act
COC(=O)C1=C(C)N=c2s/c(=C3\C(=O)Nc4ccccc43)c(=O)n2C1c1ccccc1 (stereo not given),-1,39*,-3,-23,16,x
C=CCn1c(O)c(N=NC(=O)c2ccc3ccccc3n2)c2ccccc21,x,x,-8,x,x,x
Cc1ccc([N+](=O)[O-])cc1-c1ccc(/C=C2/C(=O)NN(c3ccc(Cl)cc3)C2=O)o1,x,x,94*,x,x,x
O=C(CN1CCN(c2ccccn2)CC1)Nc1ccc(Oc2ccccc2)cc1,58*,2,11,-3,30,1.1
O=C1NC(=S)N/C1=C/c1ccc(-c2cccc(Cl)c2Cl)o1,x,x,13,x,x,x
Clc1ccc(OCc2nc(-c3ccncc3)no2)c(Cl)c1,44*,37*,0,12,19,0.7
COc1ccc(/C=C(/C(=O)c2c(C)cc(C)[nH]c2=O)c2ccccc2)cc1,x,x,-19,x,x,x
CCC(=O)Nc1c(C#N)c2nc3ccccc3nc2n1C1CCCCC1,2,37*,24,3,12,1.4
CCc1ccc(NC(=O)C2CC(=O)N(c3ccc(CC)cc3)C2)cc1 (stereo not given),x,x,0,x,x,x
CC(=O)Nc1nonc1-c1nc2ccccc2n1CCC(C)C,4,30,4,7,30,1.2
Cc1ccc(NC(=O)c2cccs2)cc1NC(=O)c1ccco1,-13,32*,6,3,19,0.8
O=C(CCCOc1ccc(Cl)cc1Cl)N1CCCc2ccccc21,-7,48*,-7,0,x,1.3
Cc1ccc(C(=O)O/N=C(/c2nonc2N)N(C)C)cc1,2,3,x,-1,x,1.2
Cc1ccc(/C=C(\C#N)c2nc(-c3ccc4c(c3)OCO4)cs2)o1,x,x,13,x,x,x
Cc1cccc(NC(=S)NCc2cccs2)c1C,-8,-3,x,6,x,1.1
CCOc1ccc(N(CC(=O)Nc2ccc(F)c(F)c2)S(=O)(=O)c2c(C)noc2C)cc1,-12,3,-10,-9,-9,1
Cc1csc(NC(=O)c2nc(-c3ccccc3)n(-c3ccccc3)n2)n1,38*,8,8,-6,1,2.8*
O=C1c2ccccc2C(=O)N1CCCCN(C(=O)c1ccco1)c1ccc(Cl)cc1,2,31*,7,-10,45,1.4
Cc1cc(OCC(=O)NCc2nc(-c3ccccc3)no2)c(C)cc1Br,1,33*,-10,-9,-14,0.8
COC(=O)c1ccccc1NC(=O)CSc1nnnn1C1CCCCC1,5,30,-3,-2,49,1
CCOC(=O)C(=CC1=C/C(=C/N(C)C)C(=O)O1)C(=O)OCC,x,x,81*,x,x,x
CC1=C(C(=O)Nc2ccc(Br)cc2)C(c2ccccc2F)NC(=S)N1 (stereo not given),x,x,-4,x,x,x
N#CC1=C(S)N=C(N)C(c2nc(-c3ccccc3)cs2)C12CCCCC2 (stereo not given),2,14,x,-8,x,2.2*
C/C(=N\Nc1nnc2c(n1)[nH]c1ccc(C)cc12)c1ccccn1,x,x,-2,x,x,x
Clc1ccc(-c2nnc(Sc3nc4ccccc4o3)c3ccccc23)cc1,-8,57*,x,-12,x,x
SMILES,PostGolgi yeast,PostGolgi ctrl,HePTP inhibitor,E coli WT exp,Ecoli tolC,PLAP act
O=C(N=Nc1c(O)[nH]c2ccc(Br)cc12)c1ccc([N+](=O)[O-])cc1,x,x,-4,x,x,x
CCN(CC)C(=O)c1cc2sc3ccccc3c2s1,-7,30*,-5,8,56,1.3
CCOC(=O)C1=C(C)NC(=S)NC1c1cn(-c2ccccc2)nc1-c1ccccc1 (stereo not given),x,x,4,x,x,x
c1ccc(NCc2nc(-c3ccccc3)no2)cc1,-13,32*,4,11,16,0.6
CC(C)C(=O)N1C2CCC1CC(O)(c1ccc(F)cc1)C2 (stereo not given),0,-1,x,-5,x,1.1
Cc1csc(=Nc2ccc(S(=O)(=O)N3CCOCC3)cc2)n1Cc1ccco1,-1,44*,4,-12,9,1.6
O=C(Nc1ccc(Cl)cn1)c1ccc2ccccc2n1,-1,9,x,-10,x,0.9
CCSc1nnc(NC(=O)c2cccc(OCc3c(C)noc3C)c2)s1,3,4,3,-6,62*,1.7
O=C(Nc1nc2ccccc2s1)C1CC(=O)N(c2ccc(Br)cc2)C1 (stereo not given),-9,46*,x,-6,x,1.3
Cc1cc(NCc2ccco2)nc2ccccc12,x,x,0,x,x,x
O=[N+]([O-])c1ccc(CNC2C3CC4CC(C3)CC2C4)cc1 (stereo not given),x,x,8,x,x,x
O=C(NCc1ccco1)c1ccc(Cl)c([N+](=O)[O-])c1,x,x,3,x,x,x
COc1cccc(C2/C(=C(\O)c3ccccc3)C(=O)C(=O)N2CCCCCC(=O)O)c1 (stereo not given),x,x,2,x,x,x
O=S1(=O)CC(O)C(N2CCC(c3ccccc3)CC2)C1 (stereo not given),5,45*,5,7,-9,1
CCC(C)C(NC(=O)c1cc(C)oc1C)C(=O)O (stereo not given),x,x,6,x,x,x
COCCCNC(=O)COc1ccccc1,x,x,0,x,x,x
Cc1nn(-c2ccccc2)c2sc(-c3n[nH]c(=S)o3)cc12,-1,26,10,-9,78*,1.2
Cc1cc(N2C(=O)NC(=O)/C(=C\c3sccc3C)C2=O)ccc1Br,x,x,-6,x,x,x
Cc1ccc(NC(=O)c2ccc3ccccc3n2)nc1,-5,34*,12,-13,33,1
CCN(CC)C(=S)S/C=C/C(=O)c1ccccc1,x,x,-3,x,x,x
COc1cccc(N2CCN(CC(=O)Nc3nc4c(s3)CC(C)CC4)CC2)c1 (stereo not given),2,22,4,-9,95*,1.1
CCn1c(SCC(=O)NCC(=O)Nc2ccc(F)cc2)nnc1-c1ccncc1,-2,35*,x,-2,x,1
CCC1Sc2ccccc2N(CC(=O)NCCC2=CCCCC2)C1=O (stereo not given),-1,37*,x,-7,x,1.5
CC1=NN(c2ccccc2)C(=O)/C1=C\c1ccccc1Cl,x,x,-1,x,x,x
COC(=O)c1sc(NC(=O)CCc2ccccc2)c(C(=O)OC)c1C,x,x,104*,x,x,x
SMILES,PostGolgi yeast,PostGolgi ctrl,HePTP inhibitor,E coli WT exp,Ecoli tolC,PLAP act
COc1ccccc1C(=O)N1CCN(C(=O)c2cccs2)CC1,x,x,3,x,x,x
CCN(CC)c1ccc(NC(=O)c2cccnc2)cc1,3,-5,-17,8,x,1.1
Oc1c(C(c2cccs2)N2CCN(c3cccc(Cl)c3)CC2)sc2ncnn12 (stereo not given),4,2,4,3,100*,1.7
O=C(Nc1nc(COc2ccccc2)cs1)C12CC3CC(CC(C3)C1)C2,1,37*,x,-8,x,0.5
O=C(COc1ccc2ccccc2c1)Nc1ccc(I)cc1Cl,x,x,3,x,x,x
CCCc1[nH]n(-c2ccc([N+](=O)[O-])cc2)c(=O)c1C=NC1CC(C)(C)NC(C)(C)C1,x,x,-10,x,x,x
